Screening results: PubChem, The Scripps Research Institute Molecular Screening Center
Hits are enriched below; roughly 0.55% of the tested compounds scored in any of these assays.
OXTR ag: human OXTR agonists, primary screen, fluorescence, CHO-OTR cells, Fluo-8 calcium; actives 0.32% (n = 320,000); AID 2435, 2010; Fluo-8 calcium fluorescence; normalized: DMSO 0%, oxytocin 100%; activation, % at 3 µM; Oxytocin receptor (Homo sapiens), P30559;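 active = activation above the mean of all tested compounds plus 3 SD, cutoff set per screening run, cut at about 20% in these data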;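 also: peak over basal fluorescence ratio from a 100 s FLIPR kinetic read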
Target sequence (P30559 whole entry, looked up): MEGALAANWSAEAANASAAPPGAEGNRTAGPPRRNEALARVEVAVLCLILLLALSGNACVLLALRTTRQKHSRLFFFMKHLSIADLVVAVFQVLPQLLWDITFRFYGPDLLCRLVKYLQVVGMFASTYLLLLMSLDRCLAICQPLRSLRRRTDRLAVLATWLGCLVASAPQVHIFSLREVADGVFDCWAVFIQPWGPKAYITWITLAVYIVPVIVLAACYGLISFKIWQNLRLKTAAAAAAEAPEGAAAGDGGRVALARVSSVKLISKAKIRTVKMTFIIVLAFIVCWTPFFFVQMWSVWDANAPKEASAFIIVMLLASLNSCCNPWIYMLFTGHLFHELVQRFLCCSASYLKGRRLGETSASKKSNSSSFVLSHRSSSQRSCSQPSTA
zfTRPN1 agonist: zebrafish TRPN1 channel agonists, primary screen, cell-based, HEK293, calcium fluorescence; transient receptor potential cation channel N1 (TRPN1/NompC), Danio rerio; HEK293 zebrafish TRPN1-YFP, Fluo-8 calcium fluorescence; 100% = response to 87 µM carbachol; activation, % at 3 µM; actives 0.18% (n = 220,000); AID 1424, 2008;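 active = activation above its plate's cutoff, the mean activation of test wells on that plate plus 3 SD, cut at about 19% in these data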
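System: zebrafish TRPN1-YFP in HEK293 cells / Dosing: 3 µM single point / Timing: dye loading 1 h at 37 °C, then 30 min room temperature / Signal: Fluo-8 calcium fluorescence, excitation 470-495 nm, emission 515-575 nm / Read-out basis: percent activation from peak over basal fluorescence ratio, control-normalized / Control set: high carbachol 87 µM, low DMSO alone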
V1aR counter: agonists of human V1a receptor, primary screen, counter-screen for OXTR agonist project, fluorescence, CHO-V1R cells. Vasopressin V1a receptor (Homo sapiens), P37288. Fluo-8 calcium fluorescence, agonist mode; 0% DMSO, 100% 3 nM vasopressin. activation, % at 3 µM. actives 0.25% (n = 320,000). AID 2797, 2010;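 active = activation above the mean activation of all tested compounds plus 3 SD, per screening run, cut at about 20% in these data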;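 also: signal is peak over basal fluorescence ratio across a 100 second FLIPR read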
OXTR potentiator: human OXTR potentiators, primary screen, fluorescence, CHO-OTR cells, Fluo-8 calcium | Fluo-8 calcium fluorescence, potentiator mode; 0% = oxytocin EC15, 100% = EC100 | activation, % at 3 µM | actives 0.061% (n = 320,000) | AID 2445, 2010;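 active = activation above that plate's cutoff, the mean activation of tested compounds plus 3 SD, cut at about 6.6% in these data, passing the limit was not always enough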
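Material: CHO-OTR cells, human receptor; compound dosing: single dose, 3.0 µM nominal final compound concentration; schedule: 6 min compound pre-incubation at room temperature, 100 s kinetic read; measured by: kinetic Fluo-8 calcium fluorescence; read-out basis: % activation vs EC15 and EC100 oxytocin; controls: EC15 oxytocin alone as 0%, 75 nM oxytocin as 100%; replicates: singlicate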
TRPML3 agonist: human TRPML3 channel agonists, primary screen, cell-based, HEK293 TRPML3-YFP, Fluo-8 calcium fluorescence, 3 µM | activation, % at 3 µM | AID 1448, 2008 | 100% = the carbachol control signal | actives 0.29% (n = 220,000);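 active = activation above its plate's cutoff, the mean activation of the plate's test wells plus 3 SD, cut at about 12% in these data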
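Material: TRPML3-YFP stable HEK293 cells | Dosing: One concentration, 3 µM nominal, 0.3% DMSO | Timing: 125 s total fluorescence read per well | Technique: Fluo-8 calcium dye fluorescence, ex 470-495, em 515-575 nm | Measure: Percent activation from peak-to-basal fluorescence ratio, scaled between DMSO and carbachol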
V1R ag confirm: V1a receptor agonists, calcium signal, confirmation, Fluo-8 calcium fluorescence, CHO-V1R cells; shares compounds with V1aR counter; agonist; activation, % at 3 µM; actives 20% (n = 180);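 active = average activation exceeds primary screen hit cutoff, cut at about 21% in these data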;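 also: peak over basal fluorescence ratio during a 100 s FLIPR read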
OXTR counter: human OXTR agonists, counter-screen for V1R agonist project, fluorescence, CHO-OTR cells, triplicate; AID 434969, 2010; Fluo-8 calcium fluorescence; activation, % at 3 µM; shares compounds with V1aR counter; actives 10% (n = 180);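 active = mean activation over three repeats above the cutoff from the earlier oxytocin receptor agonist screen, cut at about 20% in these data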;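 also: peak over minimum fluorescence ratio within a 100 second FLIPR read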
Each line names hits and unclear results; the compound was inactive in the other large screens (follow-up assays come after a bar, where shown).

CCC1Sc2ccc(S(=O)(=O)Nc3ccc(OC)cc3)cc2NC1=O (configuration not stated)	V1aR counter 20 (no result: zfTRPN1 agonist, TRPML3 agonist) | V1R ag confirm inactive | OXTR counter inactive
Cc1nc(NC(=O)c2ccccc2O)sc1C	none (no result: zfTRPN1 agonist, TRPML3 agonist)
COc1cccc(-c2c(C(=O)N/N=C(\C)c3ccc(Cl)s3)nnn2-c2nonc2N)c1	V1aR counter 25 (no result: zfTRPN1 agonist, TRPML3 agonist) | V1R ag confirm inactive | OXTR counter inactive
CCCCC(=O)NC(=S)NNC(=O)CCc1ccccc1	none
CCCCCCCCCCOC(=O)Cn1c(COc2ccccc2OC)[n+](C)c2ccccc21	V1aR counter 56 (no result: zfTRPN1 agonist, TRPML3 agonist) | V1R ag confirm inactive | OXTR counter inactive
Cc1ccc2sc(N(CCCN(C)C)C(=O)CCS(=O)(=O)c3ccccc3)nc2c1C	V1aR counter 24 (no result: zfTRPN1 agonist, TRPML3 agonist) | V1R ag confirm inactive | OXTR counter inactive
CCCNC(=O)c1ccc(SC)cc1OC	none
COc1ccc(OC)c2sc(N(CCCN(C)C)C(=O)CCS(=O)(=O)c3ccccc3)nc12	none (no result: zfTRPN1 agonist, TRPML3 agonist)
CCCCCCCCCCC[N+](C)(C)CC/C=C1/c2ccccc2Sc2ccc(Cl)cc21	V1aR counter 38 (no result: zfTRPN1 agonist, TRPML3 agonist) | V1R ag confirm inactive | OXTR counter inactive
CC(C)c1c(C(=O)N/N=C/c2ccoc2)nnn1-c1nonc1N	none (no result: zfTRPN1 agonist, TRPML3 agonist)
Cc1ccc(/C=N/n2c(-c3cccs3)n[nH]c2=S)cc1	none
CCOC(=O)CSc1nc2c(sc(=S)n2-c2ccccc2OC)c(=O)n1-c1ccccc1OC	none (no result: zfTRPN1 agonist, TRPML3 agonist)
CCCCc1nnc(NC(=O)C(C)Sc2nc(O)c(Cc3ccccc3)c(=O)[nH]2)s1 (configuration not stated)	none
O=c1c(-c2nc3ccccc3s2)cccn1Cc1ccc(Cl)cc1	V1aR counter 22 | V1R ag confirm inactive | OXTR counter inactive
O=C(OCCN1C(=O)c2cccc3c(N4CCOCC4)ccc(c23)C1=O)c1ccccc1Cl	V1aR counter 26 | V1R ag confirm 30 | OXTR counter 42
O=C(c1ccc(NS(=O)(=O)c2ccccc2)cc1)N1CCN(c2ccccc2)CC1	none (no result: zfTRPN1 agonist, TRPML3 agonist)
CCC(NC(=O)c1cc(COc2ccc(C)nc2)on1)c1ccc(C)cc1 (configuration not stated)	V1aR counter 23 (no result: zfTRPN1 agonist, TRPML3 agonist) | V1R ag confirm inactive | OXTR counter inactive
NS(=O)(=O)c1ccc2nc(NC(=O)Nc3ccc(F)cc3)sc2c1	V1aR counter 24 (no result: zfTRPN1 agonist, TRPML3 agonist) | V1R ag confirm inactive | OXTR counter inactive
COc1ccccc1CN1C[C@@H]2C[C@@H](c3[nH]c4c(C)cccc4c3C)N3CCC[C@@]23C1=O	V1aR counter 35 | V1R ag confirm inactive | OXTR counter inactive
COCCN1C(=O)/C(=C/c2ccc(N3CCCC3)cc2)SC1=S	V1aR counter 28 | V1R ag confirm 99 | OXTR counter 76
Cc1ccc(NC(=O)N/C=C/c2ccco2)cc1	none
c1cc2c3c(cccc3c1)NC1(CCC3(CC1)Nc1cccc4cccc(c14)N3)N2	V1aR counter 32 | V1R ag confirm inactive | OXTR counter inactive
Nc1nc(-c2ccccn2)nc(N)c1Cc1ccc(Cl)cc1Cl	V1aR counter 22 | V1R ag confirm inactive | OXTR counter inactive
Cc1ccc(C(=O)OCC(=O)c2c[nH]c3ccccc23)cc1	none
COc1ccc(/C=C2\SC(=S)N(CCC(=O)N3CCCCC3)C2=O)cc1	none (no result: zfTRPN1 agonist, TRPML3 agonist)
COc1cccc(/C=N/Nc2nc(Nc3ccccc3)nc(-n3nc(C)cc3C)n2)c1O	V1aR counter 21 | V1R ag confirm inactive | OXTR counter inactive
C=CCN(c1ccc(C(=O)NCCc2ccccc2)cc1)S(C)(=O)=O	none
